In assay [1] the test system is Rattus norvegicus. Briefly: The compound at a dose of 50 mg/kg is evaluated for percent change in Non-High Density Lipoprotein level in chronic cholesterol fed rat screen. The assay is classed as functional. The method in brief:
(§1)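 Chronic model: rats fed the high-fat, high-cholesterol diet for 14 days. In the second week, 50 mg/kg given daily by gavage in carboxymethylcellulose/Tween-20 aqueous vehicle. Plasma HDL and non-HDL cholesterol expressed as % change versus control. Body-weight gain monitored. ANOVA with Fisher's multiple range test, p<0.05.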

Assay [2] concerns Rattus norvegicus. Briefly: The compound at a dose of 50 mg/kg is evaluated for percent change in High Density Lipoprotein (HDl) level in chronic cholesterol fed rat screen. In kind it is functional. The method in brief: as §1
Assay [3] has as its target Sterol O-acyltransferase 1 (Oryctolagus cuniculus). Briefly: In vitro inhibition of rabbit intestinal acyl coenzyme A:cholesterol acyltransferase using [1-14C]oleolyl-CoA.
Assay [4] is filed under the species Rattus norvegicus. Briefly: Percent change in total cholesterol in cholic acid (0.5%)-cholesterol (1.5%)-peanut oil (5.5%)-fed rats. The assay is classed as functional. The gist of the method:
(§2)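 Acute screen: rats given a single gavage dose, 50 mg/kg standard unless noted, suspended in carboxymethylcellulose plus Tween-20 in water, then a single high-fat, high-cholesterol meal (0.5% cholic acid, 1.5% cholesterol, 5.5% peanut oil). Overnight rise in plasma total cholesterol measured as % change versus control. Stomachs checked for food. ANOVA with Fisher's multiple range test, p<0.05.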

Assay [5] concerns Rattus norvegicus. Briefly: Percent change in total cholesterol in cholic acid (0.5%)-cholesterol (1.5%)-peanut oil (5.5%)-fed rats (50 mg/kg was administered as the standard dose); No change. The assay is classed as functional, organism-based. The method in brief:
as §2

Assay [6] has as its system Rattus norvegicus. Briefly: The compound at a dose of 50 mg/kg is evaluated for percent change in High Density Lipoprotein (HDL) level in chronic cholesterol fed rat screen. In kind it is functional. The method in brief: as §1
Assay [7] deals with Rattus norvegicus. Briefly: The compound at a dose of 50 mg/kg is evaluated for percent change in High Density Lipoprotein (HDl) level in chronic cholesterol fed rat screen; No change. The assay is classed as functional, organism-based. On the set-up: dose 50 mg/kg. The gist of the method: as §1
Assay [8] has as its system Rattus norvegicus. Briefly: The compound at a dose of 50 mg/kg is evaluated for percent change in NON-High Density Lipoprotein level in chronic cholesterol fed rat screen. In kind it is functional. The method in brief:
as §1

The target in assay [9] is T1, Sterol O-acyltransferase 1 (Rattus norvegicus, UniProt O70536).
T1 sequence (O70536 whole entry): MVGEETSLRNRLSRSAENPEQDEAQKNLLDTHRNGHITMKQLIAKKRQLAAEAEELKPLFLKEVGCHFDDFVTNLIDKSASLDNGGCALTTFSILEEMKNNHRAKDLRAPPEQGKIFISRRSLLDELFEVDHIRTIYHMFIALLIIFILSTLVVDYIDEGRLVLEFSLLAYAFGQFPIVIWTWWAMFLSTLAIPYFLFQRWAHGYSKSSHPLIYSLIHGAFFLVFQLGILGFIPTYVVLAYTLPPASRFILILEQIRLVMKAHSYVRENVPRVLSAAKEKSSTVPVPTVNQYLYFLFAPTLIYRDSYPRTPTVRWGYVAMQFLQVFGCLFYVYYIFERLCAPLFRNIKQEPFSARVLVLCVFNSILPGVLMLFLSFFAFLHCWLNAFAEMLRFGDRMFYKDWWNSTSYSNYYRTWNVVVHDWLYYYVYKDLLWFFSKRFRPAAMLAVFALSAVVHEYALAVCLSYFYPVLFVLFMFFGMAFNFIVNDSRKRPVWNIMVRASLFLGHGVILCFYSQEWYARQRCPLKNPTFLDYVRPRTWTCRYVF
Briefly: In vitro inhibition of rat intestinal acyl coenzyme A:cholesterol acyltransferase using [1-14C]oleolyl-CoA.

The record followed here is ChEMBL document CHEMBL1127542, “Inhibitors of acyl-CoA:cholesterol O-acyl transferase (ACAT) as hypocholesterolemic agents. 8. Incorporation of amide or amine functionalities into a series of disubstituted ureas and carbamates. Effects on ACAT inhibition in vitro and efficacy in vivo” (J Med Chem, 1994).

As a reminder, the IC50 is the concentration that gives 50% inhibition.

The source made the active and inactive calls. No cut-off for these calls is given here.

Turning to `CCCCCCCCCCCCNC(CNC(=O)Nc1c(C(C)C)cccc1C(C)C)c1ccccc1` (racemic), the Change in the assay with Rattus norvegicus [1] is 27%; in the assay on Rattus norvegicus [2], 29%; in the assay listed under Rattus norvegicus [4], -45%. In [3], this molecule showed an IC50 of 45 nM.
With `CCOC(=O)N1CCN(CCCCCC(=O)NC(CNC(=O)Nc2c(C(C)C)cccc2C(C)C)c2ccccc2)CC1` (stereo not given), the Change result in the assay on Rattus norvegicus [5] is “inactive”. For the same molecule, the IC50 in [3] came out at 2800 nM.
In the same order, the values of `CC(C)c1cccc(C(C)C)c1NC(=O)NCC(NC(=O)CCCCCN(C)C)c1ccccc1` (stereo not given) are “inactive” and 4200 nM.
Take `CCCCCCC(=O)NCC(CNC(=O)Nc1c(C(C)C)cccc1C(C)C)c1ccccc1` (stereo not given): the Change entry with Rattus norvegicus [5] is “inactive”. This molecule also yielded an IC50 in assay [3] of 650 nM.
Consider `CC(C)c1cccc(C(C)C)c1NC(=O)NCC(NC(=O)c1cccc[n+]1[O-])c1ccccc1` (stereo not given), for which the Change in the assay with Rattus norvegicus [1] was -31%; in the assay on Rattus norvegicus [2] it was 70%; in the assay listed under Rattus norvegicus [4] it was -44%. Also, in [3], 130 nM corresponded to half-maximal inhibition (IC50).
For `CC(C)c1cccc(C(C)C)c1NC(=O)NCC1(c2ccc(N(C)C)cc2)CCCC1` [NEVANIMIBE], the Change in the assay on Rattus norvegicus [6] is listed as 200%; in the assay on Rattus norvegicus [1] it was -62%.
Regarding `CCCCCCCCCCCCNCC(CNC(=O)Nc1c(C(C)C)cccc1C(C)C)c1ccccc1` (racemic), the Change entry in the assay on Rattus norvegicus [7] is “inactive”. The same molecule had an IC50 in [3] of 110 nM. Also, in the assay listed under Rattus norvegicus [4], the Change is -54%.
As for `CC(=O)NC(CNC(=O)Nc1c(C(C)C)cccc1C(C)C)c1ccccc1` (stereo not given), in the assay on Rattus norvegicus [5], the Change result is “inactive”. Moreover, the midpoint of inhibition in [3], the IC50, lay at 2500 nM.
`CC(C)c1cccc(C(C)C)c1NC(=O)NCC(NC(=O)c1c(Cl)cccc1Cl)c1ccccc1` (stereo not given): in the assay with Rattus norvegicus [5], the Change result is “inactive”. For the same molecule, the IC50 in [3] came out at 1200 nM.
On the same counts, the results for `CC(C)c1cccc(C(C)C)c1NC(=O)NCC(CNC(=O)c1ccccc1)c1ccccc1` (stereo not given) are “inactive” and 1900 nM.
In the same order, the values of `CC(C)c1cccc(C(C)C)c1NC(=O)NCC(NC(=O)c1ccccc1)c1ccccc1` (stereo not given) are “inactive” and 530 nM.
In the same order, the values of `CC(C)c1cccc(C(C)C)c1NC(=O)NCC(NC(=O)CCCCCN)c1ccccc1` (stereo not given) are “inactive” and greater than 5000 nM.
For the molecule `CCCCCCC(=O)NC(CNC(=O)Nc1c(C(C)C)cccc1C(C)C)c1ccccc1` (stereo not given), in the assay on Rattus norvegicus [5], the Change result is “inactive”. The molecule further yielded an IC50 in [3] of 150 nM.
`CC(C)c1cccc(C(C)C)c1NC(=O)NCC(NCc1ccccc1O)c1ccccc1` (single isomer, unassigned; (-)): the Change was 40% in the assay with Rattus norvegicus [2], -50% in the assay listed under Rattus norvegicus [4] and 3% in the assay on Rattus norvegicus [8]. The molecule also came in with an IC50 in assay [3] of 120 nM.
`CC(C)c1cccc(C(C)C)c1NC(=O)NCC(NCc1ccccc1C(F)(F)F)c1ccccc1` (single isomer, unassigned; (-)) displayed an IC50 in assay [3] of 45 nM. Also, the Change in the assay filed under Rattus norvegicus [4] is given as -42%.
In the same order, the values of `CC(C)c1cccc(C(C)C)c1NC(=O)NCC(NCc1ccoc1)c1ccccc1` (stereo not given) are 48 nM and -38%.
Turning to `Cc1ccc(CNC(CNC(=O)Nc2c(C(C)C)cccc2C(C)C)c2ccccc2)cc1` (racemic), the IC50 in assay [3] turned out to be 52 nM. Also, in the assay listed under Rattus norvegicus [4], the Change was -45%.
As to `CC(C)=CCCC(C)CC(=O)NC(CNC(=O)Nc1c(C(C)C)cccc1C(C)C)c1ccccc1` (stereo not given), the Change entry in the assay with Rattus norvegicus [5] was “inactive”. Further, inhibition in [3] was half-maximal at 400 nM (IC50).
In assay [9], `CC(C)c1cccc(C(C)C)c1NC(=O)NCC(NCc1ccc(CN(C)C)cc1)c1ccccc1` (single isomer, unassigned; (-)) had an IC50 of 170 nM. For the same molecule, the Change in the assay filed under Rattus norvegicus [4] is listed as -57%.
Turning to `CCCCCCCCCCCCCCCCNC(CNC(=O)Nc1c(C(C)C)cccc1C(C)C)c1ccccc1` (racemic), in the assay with Rattus norvegicus [5], the Change entry was “inactive”. The molecule further came in with an IC50 in assay [3] of 120 nM.
In the same order, the values of `CCCCCCCCCCCCCCCC(=O)NC(CNC(=O)Nc1c(C(C)C)cccc1C(C)C)c1ccccc1` (stereo not given) are “inactive” and 81 nM.
Molecule `COc1ccc(C(=O)NC2(CNC(=O)Nc3c(C(C)C)cccc3C(C)C)CCCC2)cc1` registered an IC50 in assay [3] of 500 nM. Further, the Change in the assay filed under Rattus norvegicus [4] is -6%.
As to `CC(C)c1cccc(C(C)C)c1NC(=O)NCC(NCc1ccc(N(C)C)cc1)c1ccccc1` (single isomer, unassigned; (-)), the 50% inhibitory concentration (IC50) in [3] was 150 nM. Besides, the Change in the assay listed under Rattus norvegicus [4] is -45%.
On the same counts, the results for `CCCCCCCCCCCCCCCCCC(=O)NC(CNC(=O)Nc1c(C(C)C)cccc1C(C)C)c1ccccc1` (stereo not given) are 1700 nM and 8%.
In the same order, the values of `COc1ccc(CNC(CNC(=O)Nc2c(C(C)C)cccc2C(C)C)c2ccccc2)cc1` (stereo in doubt; 9m(+)) are 70 nM and -36%.
`CCCCCCCCCCCC(=O)NCC(CNC(=O)Nc1c(C(C)C)cccc1C(C)C)c1ccccc1` (stereo not given): in the assay with Rattus norvegicus [5], the Change entry was “inactive”. Also, the IC50 in assay [3] was 79 nM.
In the case of `CC(C)c1cccc(C(C)C)c1NC(=O)NCC(Cc1ccccc1)NCc1ccccc1O` (stereo not given), the IC50 in assay [3] turned out to be 410 nM. Further, the Change in the assay listed under Rattus norvegicus [4] is -37%.
Take `COC(=O)CCCCC(=O)NC(CNC(=O)Nc1c(C(C)C)cccc1C(C)C)c1ccccc1` (stereo not given): in the assay with Rattus norvegicus [5], the Change result is “inactive”. This molecule displayed an IC50 in assay [3] of 2600 nM.
As for `CCCCCNC(CNC(=O)Nc1c(C(C)C)cccc1C(C)C)c1ccccc1` (racemic), the IC50 in assay [3] was determined as 110 nM. Further, the Change in the assay filed under Rattus norvegicus [4] was -38%.
For the molecule `CC(C)c1cccc(C(C)C)c1NC(=O)NCC1(c2ccccc2)CCCC1`, the Change with Rattus norvegicus [1] is -7%; in the assay with Rattus norvegicus [2], -12%; in the assay listed under Rattus norvegicus [4], -38%. In assay [3], this molecule showed an IC50 of 17 nM.
Turning to `CCCCCCCCCCNC(CNC(=O)Nc1c(C(C)C)cccc1C(C)C)c1ccccc1` (racemic), the 50% inhibitory concentration (IC50) in [3] was determined as 83 nM. In addition, the Change in the assay listed under Rattus norvegicus [4] was -38%.
In the same order, the values of `CC(C)c1cccc(C(C)C)c1NC(=O)NCC(NCc1ccco1)c1ccccc1` (single isomer, unassigned; (+)) are 99 nM and -23%.
As for `COCCCCCC(=O)NC(CNC(=O)Nc1c(C(C)C)cccc1C(C)C)c1ccccc1` (stereo not given), in the assay on Rattus norvegicus [5], the Change result is “inactive”. The molecule further registered an IC50 in assay [3] of 380 nM.
